Screens: PubChem BioAssay, SRMLSC
The entries come from a sample that favours hits as a whole.
H69AR inhibit: proliferation blockers of H69AR lung cancer cells, primary screen, cell-based, human, 86K library. H69AR lung tumor viability, ATP luminescence, 72 h; stronger effect = lower value. viability, % at 10 µM. hit rate 6% among 85,000. AID 598, 2007;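 active = viability at or below 40%; inactive = viability above 40%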;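 note: multidrug resistant small cell line overexpressing MRP-1 efflux transporter; 100% = mean luminescence of untreated control wells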
PTEN del growth: growth suppression of PTEN-null HCT116, primary screen, cell-based, CellTiter-Glo; HCT116 PTEN-null viability, 60 h; stronger effect = lower value; hit rate 1.2% among 140,000; viability, % at 10 µM;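 active = viability at or below a set limit, 4 SD under the median of all tested compounds, cut at about 3.7% in these data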;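 note: PTEN knockout HCT116 line with beta catenin targeted HCT116 as companion control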
bCat KO growth: primary screen for growth suppressors in beta-catenin knockout HCT116 cells (colon tumor, human). HCT116 beta-catenin knockout viability, CellTiter-Glo, 60 h; stronger effect = lower value. viability, % at 10 µM. hit rate 1.5% among 140,000. AID 818, 2007;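 active = viability at or under a set limit, the compound median less 4 SD, cut at about 6% in these data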;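 note: 0% = Hyamine 1622 control at 20 µM and 100% = untreated cell control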
HUVEC prolif 384: inhibitors of HUVEC proliferation, primary screen, cell-based, 384-well; CellTiter-Glo luminescence, 72 h; stronger effect = lower value; viability, % at 10 µM (by protocol); hit rate 1.1% among 86,000; AID 648, 2007;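 active = viability at or below 30%; inactive = viability above 30%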;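 note: 100% = median luminescence of DMSO-only cell control wells on each plate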
Fibroblast inh: antiproliferative effect on LL 47 fibroblasts – human, LL 47 cells, CellTiter-Glo luminescence, primary screen; hit rate 1.1% among 85,000; LL 47 human lung fibroblast viability, ATP luminescence; stronger effect = lower value; viability, % at 10 µM; AID 719, 2007;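 active = viability at or below 50% in the single dose screen; inactive = viability above 50%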;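 note: compound exposure lasted 72 h before the ATP readout; 100% = median luminescence of untreated cell-only wells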
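Test system: LL 47 human lung fibroblasts; Quantity: 1,150 cells/well; Buffer or medium: IMEM plus 15% FBS; Dosing: tenfold compound dosing solution, DMSO at 0.1%; Timing: overnight cell rest, 72 h compound treatment at 37 °C; Detection: ATP-based CellTiter-Glo luminescent readout; Read-out basis: viability percentage against median untreated-cell control; Controls: cell-only wells, no compound.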
An asterisk follows results filed as active; . = no result shown.

SMILES	H69AR inhibit	PTEN del growth	bCat KO growth	HUVEC prolif 384	Fibroblast inh
CCc1cc(=O)oc2c(C)c(OCC(=O)N3CCCc4ccccc43)ccc12	74	83	93	68	102
CCOC(=O)Nc1ccc(C)cc1Br	109	0.2*	0.4*	104	107
Cc1cccc(N2CCN(c3nc4ccc(Cl)cc4n4cnnc34)CC2)c1C	2.1*	1.0*	0.8*	14*	29*
CCOc1ccc(-c2csc(/C(C#N)=C\c3ccc(O)c([N+](=O)[O-])c3)n2)cc1	.	5	5.5*	.	.
Cc1ccccc1Cn1c(=N)n(CC(=O)c2ccc([N+](=O)[O-])cc2)c2ccccc21	.	1.4*	1.9*	.	.
CC1CC(C)(C)CC2(C1)NC(=O)N(CC(=O)NC1CCCc3ccccc31)C2=O (stereo not drawn)	.	82	89	.	.
Cc1cccc2sc(NC(=O)C3c4ccccc4Oc4ccccc43)nc12	.	45	61	.	.
CCOC(=O)N1CCC(n2c(SCC(=O)N3CCC(C)CC3)nc3ccccc3c2=O)CC1	30*	53	43	88	105
CC1CCc2nc(NC(=O)CSc3nc4ccccc4o3)sc2C1 (stereo not drawn)	31*	84	86	63	88
CCSc1nnc(C)c(=O)n1COC(=O)c1ccc(S(=O)(=O)N2CCCC2)cc1	.	99	90	.	.
O=c1cc(-c2c(F)c(F)c(F)c(F)c2F)oc2ccccc12	.	.	2.2*	.	.
C/C(=N/NC(=O)c1cc2ccccc2cc1O)C1C(=O)c2ccccc2C1=O	36*	76	58	63	75
Cc1cccc(NC(=O)CSc2nnc([C@@H]3CCCN3C(=O)OC(C)(C)C)o2)c1C	1.4*	99	97	76	91
O=C(Nc1cccc(-c2cnc3ccccc3n2)c1)c1cccc(NC(=O)c2ccco2)c1	8.1*	71	75	17*	35*
C=CCN(C(=O)c1ccccc1)c1ccc(OC)cc1	24*	33	42	82	88
O=C(/C=C/c1ccc(Br)cc1)NC(=S)NNC(=O)c1ccco1	36*	45	36	61	73
Cn1c(N)c(C(=O)COC(=O)c2cc(C3CC3)nc3ccccc23)c(=O)n(Cc2ccccc2)c1=O	.	86	79	.	.
Cc1ccc(O)c(/C=N/NC(=O)C2=NNC(c3ccccc3)(c3ccccc3)C2)c1	37*	7	9	4.0*	12*
Cc1cc(NC(=O)c2ccc(S(=O)(=O)N3CCCC3)cc2)nc2c1c(=O)oc1ccccc12	18*	62	40	69	72
CN(C)c1ccc(NC2=C(Cl)C(=O)c3ccccc3C2=O)cc1	.	1.5*	1.6*	.	.
CCOC(=O)C1=C(C)Nc2nc3ccccc3n2C1c1ccccc1 (stereo not drawn)	11*	89	97	80	76
CCOc1ccc(NC(=O)CCN2CCN(c3ccccc3F)CC2)cc1	24*	44	43	71	93
Cc1ccc2[nH]c(=O)c(CN(CCCN3CCOCC3)C(=O)Nc3cccc(Cl)c3)cc2c1	20*	33	40	8.5*	64
Cn1c(=O)c(C(=O)Nc2cnccn2)c(O)c2ccccc21	0.6*	.	.	98	104
COc1ccc(/C=C/C(=O)Nc2ccccc2C(F)(F)F)cc1	.	96	102	.	.
SMILES	H69AR inhibit	PTEN del growth	bCat KO growth	HUVEC prolif 384	Fibroblast inh
CN(C)CC(C(=O)c1ccccc1)c1ccccc1 (stereo not drawn)	0.1*	1.0*	1.4*	41	17*
CCOc1cc(/C=C2/C(=N)N3OC(C)=CC3=NC2=O)ccc1OCCOc1ccccc1	68	99	89	65	91
COc1ccc(/C=N\NC(=O)c2cc(O)c(O)c(O)c2)cc1CN1CCN(c2ccc(F)cc2)CC1	.	78	81	.	.
O=C(CSc1nnc(C2CC2)n1-c1ccccc1)NCCc1ccccc1	.	86	97	.	.
CC(=O)Nc1ccc(-n2nnnc2SCC(=O)N2CCN(C(=O)c3ccco3)CC2)cc1	95	91	98	100	100
CCCN(CCC)S(=O)(=O)c1ccc(NS(=O)(=O)c2ccc(F)cc2)cc1	84	92	89	85	92
COc1cc(CNC2CCCC2)cc(OC)c1OC	90	102	107	87	105
O=C(C#Cc1ccccc1)c1ccc([N+](=O)[O-])cc1	1.1*	4	7	47	20*
C#CCOCCOCCOCCNc1nc(N2CCN(C(=O)[C@H](Cc3ccc(O)cc3)n3cc(CCO)nn3)CC2)nc(N2CCN(C(=O)[C@H](Cc3ccc(O)cc3)n3cc(CCO)nn3)CC2)n1	.	94	95	.	.
Cc1ccc(NC(=S)NN(C)c2cc(C)nc(C)n2)cc1	.	91	91	.	.
